# Measurements from ChEMBL document CHEMBL1121682, “Cerebrovasodilatation through selective inhibition of the enzyme carbonic anhydrase. 3. 5-(Arylthio)-, 5-(arylsulfinyl)-, and 5-(arylsulfonyl)thiophene-2-sulfonamides” (J Med Chem, 1981).
# Calls of active or inactive are those of the source. No cut-off for these calls is given here.
# Legend:
# [1] = Anticonvulsant potency ratio expressed as ratio ED50 of UK-12130 to that of compound during separate electroshock experiments; assay type: functional
# Mus musculus [2] = assay: Effective dose of perorally administered, that gives protection against max electroshock in mice; assay type: functional; settings: po
# Summary of the method: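 Male mice of 18–28 g, with weights within ±2 g of the assay mean, in groups of ten. Vehicle controls were included. Corneal electrodes delivered 200 ms at 20 mA (mean weight ≤20 g) or 25 mA, the current giving maximal tonic extensor convulsion in untreated mice.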
# [3] = Concentration producing 50% inhibition of carbonic anhydrase taken from mouse erythrocytes
# Summary of the method: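 Colorimetric assay, modified from Philpot and Philpot, run in an ice bath with about 2 enzyme units. Inhibitor was preincubated with enzyme for 5 min before substrate was added. Activity was expressed as EU = (T0 − T)/T from the uncatalyzed and catalyzed reaction times in seconds. The 50% inhibitory concentration was read graphically.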
# [4] = Dissociation constant in water; assay type: physicochemical
# Mus musculus [5] = assay: Effective dose of perorally administered compound that gives protection against max electroshock in mice; inactive; assay type: functional, organism-based
# Summary of the method: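 Male mice of 18–28 g, with weights within ±2 g of the assay mean, in groups of ten. Compound was ball-milled in 0.1% (v/v) Tween-80 in saline and given by gavage at 2.5, 6.25 and 16 mg/kg, 2 h before shock. Vehicle controls were included. Corneal electrodes delivered 200 ms at 20 mA (mean weight ≤20 g) or 25 mA, the current giving maximal tonic extensor convulsion in untreated mice.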
# [6] = Dissociation constant in 30% aqueous methanol; assay type: physicochemical
SMILES,Ratio [1],ED50 (Mus musculus [2]) [mg/kg],further results
NS(=O)(=O)c1ccc([S+]([O-])c2cccc(Cl)c2)s1 (centres undefined),1.75,4,–
CC(=O)Nc1ccc([S+]([O-])c2ccc(S(N)(=O)=O)s2)cc1 (centres undefined),1.5,4,–
NS(=O)(=O)c1ccc(Sc2cccc(F)c2)s1,< 1.3,> 6,–
NS(=O)(=O)c1ccc(S(=O)(=O)c2ccccc2)cc1,0.9,10,Concentration [3]: 64 nM; pKa [4]: 9.1
NS(=O)(=O)c1ccc([S+]([O-])c2ccc(F)cc2)s1 (centres undefined),2,3,–
CN(C)S(=O)(=O)c1ccc(S(=O)(=O)c2ccc(S(N)(=O)=O)s2)cc1,–,–,ED50 (Mus musculus [5]): inactive
NS(=O)(=O)c1cc(Br)c(Sc2ccccc2)s1,–,–,ED50 (Mus musculus [5]): inactive
CC(=O)Nc1ccc(S(=O)(=O)c2cc(Cl)c(S(N)(=O)=O)s2)cc1,< 1.3,> 6,–
Cc1ccc(Sc2ccc(S(N)(=O)=O)s2)cc1,< 0.2,> 40,–
NS(=O)(=O)c1ccc(S(=O)(=O)c2ccc(Cl)cc2)s1,2.3,3,–
NS(=O)(=O)c1sc(S(=O)(=O)c2ccccc2)cc1Cl,0.2,33,–
NS(=O)(=O)c1ccc(Sc2cccc(C(F)(F)F)c2)s1,1.3,6,–
CN(C)S(=O)(=O)c1ccc(Sc2ccc(S(N)(=O)=O)s2)cc1,< 1.3,> 6,–
CS(=O)(=O)c1ccc([S+]([O-])c2ccc(S(N)(=O)=O)s2)cc1 (centres undefined),< 0.4,> 16,–
Nc1ccc(S(=O)(=O)c2ccc(S(N)(=O)=O)s2)cc1,3.5,2,–
NS(=O)(=O)c1ccc(Sc2ccc(F)cc2)s1,1,7,–
NS(=O)(=O)c1ccc(S(=O)(=O)c2ccccc2)s1,3.5,2,–
NS(=O)(=O)c1cc(Cl)c(S(=O)(=O)c2ccccc2)s1,2.3,3,–
NS(=O)(=O)c1sc(Sc2ccccc2)cc1Cl,–,–,ED50 (Mus musculus [5]): inactive
CC(C)C(=O)Nc1ccc(S(=O)(=O)c2ccc(S(N)(=O)=O)s2)cc1,2,4,–
NS(=O)(=O)c1ccc([S+]([O-])c2ccccc2)s1 (centres undefined),3.5,2,–

SMILES,Ratio [1],ED50 (Mus musculus [2]) [mg/kg],further results
NS(=O)(=O)c1cc(Cl)c([S+]([O-])c2ccccc2)s1 (centres undefined),< 1.3,> 6,–
CC(=O)Nc1ccc(Sc2ccc(S(N)(=O)=O)s2)cc1,1.1,9,–
NS(=O)(=O)c1ccc([S+]([O-])c2cccc(F)c2)s1 (centres undefined),3.2,2.5,–
CC(=O)Nc1ccc(Sc2sc(S(N)(=O)=O)cc2Cl)cc1,–,–,ED50 (Mus musculus [5]): inactive
NS(=O)(=O)c1ccc(S(=O)(=O)c2ccc(F)cc2)s1,4,2,Concentration [3]: 9 nM; pKa [4]: 8.29
Cc1ccc([S+]([O-])c2ccc(S(N)(=O)=O)s2)cc1 (centres undefined),< 1.3,> 6,–
NS(=O)(=O)c1ccc(S(=O)(=O)c2ccc(O)cc2)s1,–,–,ED50 (Mus musculus [5]): inactive
NS(=O)(=O)c1ccc(S(=O)(=O)c2ccc(Br)cc2)s1,1.75,4,–
NS(=O)(=O)c1ccc(Sc2ccccc2)s1,0.3,19,–
CC(C)(C)c1ccc(Sc2ccc(S(N)(=O)=O)s2)cc1,–,–,ED50 (Mus musculus [5]): inactive
CSc1ccc(Sc2ccc(S(N)(=O)=O)s2)cc1,1.75,4,–
NS(=O)(=O)c1ccc(Sc2ccc(O)cc2)s1,–,–,ED50 (Mus musculus [5]): inactive
CC(=O)Nc1ccc(Sc2cc(Cl)c(S(N)(=O)=O)s2)cc1,1.4,5,–
COc1ccc(S(=O)(=O)c2ccc(S(N)(=O)=O)s2)cc1,1,6,–
Cc1ccc(S(=O)(=O)c2ccc(S(N)(=O)=O)s2)cc1,0.8,8,–
NS(=O)(=O)c1cc(Cl)c(Sc2ccccc2)s1,–,–,ED50 (Mus musculus [5]): inactive
NS(=O)(=O)c1ccc(S(=O)(=O)c2ccc3ccccc3c2)s1,0.75,8,–
COc1ccc(Sc2ccc(S(N)(=O)=O)s2)cc1,< 0.2,> 40,–
CC(=O)Nc1nnc(S(N)(=O)=O)s1 [ACETAZOLAMIDE],–,36,Concentration [3]: 20 nM
NS(=O)(=O)c1ccc(Sc2ccc3ccccc3c2)s1,–,–,ED50 (Mus musculus [5]): inactive
CC(C)C(=O)Nc1ccc(Sc2ccc(S(N)(=O)=O)s2)cc1,–,–,ED50 (Mus musculus [5]): inactive

SMILES,Ratio [1],ED50 (Mus musculus [2]) [mg/kg],further results
NS(=O)(=O)c1ccc(S(=O)(=O)c2cccc(F)c2)s1,3.5,2,–
NS(=O)(=O)c1ccc(Sc2ccc(Cl)cc2)s1,2,3,pKa [6]: 9.19; Concentration [3]: 3 nM
NS(=O)(=O)c1ccc([S+]([O-])c2ccc(Br)cc2)s1 (centres undefined),1.4,5,–
Cc1cc(S(N)(=O)=O)sc1S(=O)(=O)c1ccccc1,2.7,3,–
NS(=O)(=O)c1ccc([S+]([O-])c2ccc(Cl)cc2)s1 (centres undefined),3.5,2,Concentration [3]: 26 nM; pKa [4]: 8.57
NS(=O)(=O)c1cc(Br)c(S(=O)(=O)c2ccccc2)s1,2.3,3,Concentration [3]: 4.2 nM; pKa [4]: 7.98
CC(=O)Nc1ccc(S(=O)(=O)c2sc(S(N)(=O)=O)cc2Cl)cc1,1.3,6,–
Cc1ccccc1S(=O)(=O)c1ccc(S(N)(=O)=O)s1,1.2,6,–
COc1ccc([S+]([O-])c2ccc(S(N)(=O)=O)s2)cc1 (centres undefined),< 1.3,> 6,–
COC1CCN(S(=O)(=O)c2ccc(S(N)(=O)=O)c(Cl)c2)CC1,–,–,Concentration [3]: 190 nM
NS(=O)(=O)c1ccc(Sc2cccc(Cl)c2)s1,< 1.2,> 6,–
CC(=O)Nc1ccc(S(=O)(=O)c2ccc(S(N)(=O)=O)s2)cc1,4,2,–
CS(=O)(=O)c1ccc(Sc2ccc(S(N)(=O)=O)s2)cc1,1.4,5,–
CC(=O)c1cccc(S(=O)(=O)c2ccc(S(N)(=O)=O)s2)c1,2.3,3,–
NS(=O)(=O)c1ccc(Sc2ccc(Br)cc2)s1,< 1.2,> 6,–
CS(=O)(=O)c1ccc(S(=O)(=O)c2ccc(S(N)(=O)=O)s2)cc1,1.75,4,–
CC(C)(C)c1ccc(S(=O)(=O)c2ccc(S(N)(=O)=O)s2)cc1,–,–,ED50 (Mus musculus [5]): inactive
Cc1ccccc1Sc1ccc(S(N)(=O)=O)s1,< 0.5,> 16,–
NC(=O)c1ccc(S(=O)(=O)c2ccc(S(N)(=O)=O)s2)cc1,2,4,–
NS(=O)(=O)c1ccc(S(=O)(=O)c2cccc(C(F)(F)F)c2)s1,1.6,5,–
Nc1ccc(Sc2ccc(S(N)(=O)=O)s2)cc1,1,7,–
